Experimental findings from ChEMBL document CHEMBL1126787 (J Med Chem, 1993) are described below.

Data set [1] is filed under the species Homo sapiens. Nature of the data set: % of lactone form at equilibrium in HSA buffer at 37 degree C in the presence of human serum albumin. The class given is functional. The gist of the method: (§1)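 Lactone-to-carboxylate hydrolysis of drug (1 μM total) in PBS (137 mM NaCl, 3 mM KCl, 8 mM Na2HPO4, 1 mM KH2PO4, pH 7.4) at 37 °C, with or without 20 mg/mL (290 μM) HSA. Monitored by HPLC over time. t1/2 and equilibrium % lactone fitted to decay profiles by nonlinear least squares. Average of at least three independent kinetic runs.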

The species named for data set [2] is Homo sapiens. Nature of the data set: % of lactone form at equilibrium in PBS buffer at 37 degree C in the absence of human serum albumin. The format is functional. The method, boiled down: as §1
Data set [3] is filed under the species Homo sapiens. The data set can be described thus: % of lactone form at equilibrium in human plasma. The format is functional. The method, boiled down: (§2)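 Drug (1 μM) incubated at 37 °C in human plasma, continuously aerated with blood gas to hold pH 7.6 ± 0.1. Lactone hydrolysis followed by HPLC. t1/2 and equilibrium % lactone fitted to decay profiles by nonlinear least squares. Average of at least three independent kinetic runs.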

The species named for data set [4] is Homo sapiens. The data set can be described thus: n value for the binding of lactone form to human serum albumin (n value = number of amino acid per binding site). The format is functional. The method, boiled down: (§3)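 Fluorescence lifetime titration of lactone or carboxylate form (20 μM total drug) with varying HSA. Phase-shift lifetimes measured with 30 MHz modulated excitation, emission taken through a 500-nm long-pass filter. Free fraction computed as (τ − τB)/(τF − τB). K and n obtained by nonlinear least-squares fit to K = [Db]/[Df][aa]^n, where aa is amino acid residues.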

The species named for data set [5] is Homo sapiens. Nature of the data set: n value for the binding of carboxylate form to human serum albumin (n value = number of amino acid per binding site). The format is functional. The method, boiled down: as §3
Data set [6] can be described thus: Half-life period in human plasma. The class given is ADME. The method, boiled down: as §2
Data set [7] is described as follows: Half-life period in PBS buffer at 37 degree C in the absence of human serum albumin. The format is ADME. The method, boiled down:
as §1

For data set [8], the species on record is Homo sapiens. The data set can be described thus: Association constant for the binding of carboxylate form to human serum albumin. The class given is functional. The gist of the method: as §3
For data set [9], the species on record is Homo sapiens. The data set can be described thus: Association constant for the binding of lactone form to human serum albumin. The format is functional. The gist of the method: as §3
Data set [10] in a line: Half-life period in HSA buffer at 37 degree C in the presence of human serum albumin. The note with it: buffer with human serum albumin. The class given is ADME. The method, boiled down: as §1
Data set [11] is described as follows: Half-life period in PBS buffer at 37 C in the absence of human serum albumin. The format is ADME. The method, boiled down: as §1
The species named for data set [12] is Homo sapiens. The data set can be described thus: % of lactone form at equilibrium in PBS buffer at 37 C in the absence of human serum albumin. The class given is functional.
Data set [13] in a line: Half-life period in HSA buffer at 37 C in the presence of human serum albumin. The class given is ADME. The note with it: buffer with human serum albumin.
The species entered for data set [14] is Homo sapiens. Nature of the data set: % of lactone form at equilibrium in HSA buffer at 37 C in the presence of human serum albumin. The format is functional.

Each structure is given as a SMILES string.

In the case of `CC[C@@]1(O)C(=O)OCc2c1cc1n(c2=O)Cc2cc3ccccc3nc2-1` [CAMPTOTHECIN], the Activity in the data set listed under Homo sapiens [1] was below 0.5%; in the data set listed under Homo sapiens [2], 13%; in the data set listed under Homo sapiens [3], below 0.2%; in the data set listed under Homo sapiens [4], 1.8; in the data set filed under Homo sapiens [5], 2.3. The half-life in [6] was 10.6 min; in data set [7], 16.9 min; in [10], 12.6 min. Further, the K in the data set listed under Homo sapiens [8] was 4700 1/Maa; in the data set listed under Homo sapiens [9], 30 1/Maa.

Consider `CC[C@@]1(O)C(=O)OCc2c1cc1n(c2=O)Cc2cc3cc(O)ccc3nc2-1` [HYDROXYCAMPTOTHECIN], for which the half-life in [11] is 22.1 min; in [13], 21.1 min; in data set [6], 18.6 min. Also, the Activity is recorded as 6% in the data set listed under Homo sapiens [3]; 16% in the data set filed under Homo sapiens [12]; 1.7 in the data set listed under Homo sapiens [4]; 1.7 in the data set listed under Homo sapiens [5]; 4% in the data set filed under Homo sapiens [14]. Besides, the K in the data set filed under Homo sapiens [8] is 264 1/Maa; in the data set filed under Homo sapiens [9], 135 1/Maa.

Turning to `CCc1c2c(nc3ccc(O)cc13)-c1cc3c(c(=O)n1C2)COC(=O)[C@]3(O)CC` [7-ETHYL-10-HYDROXYCAMPTOTHECIN], the half-life was determined as 19.9 min in data set [11] and 34.3 min in data set [6]. This molecule also came in with an Activity in the data set listed under Homo sapiens [3] of 24%. The figures for the K in the data set listed under Homo sapiens [8] and in the data set filed under Homo sapiens [9] were 148 1/Maa and 636 1/Maa, respectively.

As usually defined, the half-life is how long it takes for the measured level to halve.
